# What was measured:
# Format in all cases: functional
# Settings in all cases: read-out: ED50 (the source's name)
# KB = assay: Cytotoxicity against human KB cells by methylene blue staining method
# Procedure, shortened: (§1)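 Tumor cells cultured in RPMI-1640 medium and exposed to test sample for 72 h. Growth inhibition read by methylene blue staining (absorbance). ED50 taken as the concentration giving 50% reduction of absorbance relative to untreated cells.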
# HeLa = assay: Cytotoxicity against human HeLa cells by methylene blue staining method; procedure, shortened: as §1
# [1] = Cytotoxicity against human HEPA 59T/VGH cells by methylene blue staining method; procedure, shortened: as §1
Compound,EC50 (KB),EC50 (HeLa),EC50 [1]
C=C1C(=O)O[C@H]2/C=C(/C)[C@@H](O)C[C@H]3O[C@@]3(C)C[C@@H](OC(=O)/C(C)=C/C)[C@@H]12 [HELIANGIN],1.8 µg/mL,4.4 µg/mL,2 µg/mL
C=C1C(=O)O[C@H]2/C=C(/COC(C)=O)[C@@H](O)C[C@H]3O[C@@]3(C)C[C@@H](OC(=O)/C(C)=C/C)[C@@H]12,4.3 µg/mL,7.5 µg/mL,7 µg/mL
C=C1C(=O)O[C@@H]2/C=C(\C)C(=O)/C=C/[C@](C)(O)C[C@@H](OC(=O)/C(C)=C/C)[C@@H]12 [EUPAHELIANGOLIDE A],3.5 µg/mL,3.3 µg/mL,3.5 µg/mL
C=C1C(=O)O[C@H]2/C=C(\C)[C@]3(O)CC[C@](C)(C[C@@H](OC(=O)/C(C)=C/C)[C@@H]12)O3 [EUPAKIRUNSIN D],4.8 µg/mL,5.8 µg/mL,5 µg/mL
C=C1C(=O)O[C@H]2[C@H]1[C@H](OC(=O)/C(C)=C/C)C[C@H](C)[C@H](O)CC(=O)[C@]1(C)O[C@H]21 [EUPAKIRUNSIN C],8.1 µg/mL,7.1 µg/mL,8.6 µg/mL
C=C1C(=O)O[C@H]2/C=C(\C)C(=O)[C@@H]3O[C@H]3[C@](C)(O)C[C@@H](OC(=O)/C(C)=C/C)[C@@H]12 [EUPAKIRUNSIN E],> 20 µg/mL,> 20 µg/mL,> 20 µg/mL
COc1cccc2c1C(=O)c1c(O)c3c(c(O)c1C2=O)C[C@@](O)(C(=O)CO)C[C@@H]3O[C@H]1C[C@H](N)[C@H](O)[C@H](C)O1 [DOXORUBICIN],0.15 µg/mL,0.14 µg/mL,0.19 µg/mL
C=C1C(=O)O[C@H]2/C=C(\C)[C@H](O)/C=C\[C@](C)(O)C[C@@H](OC(=O)/C(C)=C/C)[C@@H]12 [EUPAKIRUNSIN B],> 20 µg/mL,> 20 µg/mL,> 20 µg/mL
C=C1C(=O)O[C@H]2[C@H]1[C@H](OC(=O)/C(C)=C/C)CC(=C)[C@H](O)[C@@H]1O[C@@H]1[C@]1(C)O[C@H]21 [EUPAKIRUNSIN A],5.5 µg/mL,8.9 µg/mL,4.4 µg/mL
C=C1C(=O)O[C@H]2/C=C(/C)[C@H](O)C[C@H]3O[C@@]3(C)C[C@@H](OC(=O)/C(C)=C/C)[C@@H]12,3.2 µg/mL,3.1 µg/mL,4.4 µg/mL
